Data: ChEMBL document CHEMBL1177874, “Synthesis and in vitro anticancer screening of some novel 4-[2-amino-3-cyano-4-substituted-5,6,7,8-tetrahydroquinolin-1-(4H)-yl]benzenesulfonamides” (Eur J Med Chem, 2010)

Columns and labels:
[1] = Cytotoxicity against mouse EAC cells assessed as non-viable cells at 10 ug/ml after 2 hrs by trypan blue exclusion assay; assay type: functional, Ehrlich
Summary of the method: (§1)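 EAC cells drawn aseptically by needle aspiration of ascitic fluid from previously inoculated mice; suspension at 2.5 × 10^6 cells per ml. Test agents dissolved in DMSO (1 ml) at 100, 50, 25 and 10 µg, then diluted into the cell suspension. Incubation 2 h at 37 °C. Non-viable cell percentage counted by trypan blue exclusion. IC50 taken from the survival ratio versus concentration curve.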

[2] = Cytotoxicity against mouse EAC cells after 2 hrs by trypan blue exclusion assay; assay type: functional, cell-based; conditions: Ehrlich; summary of the method: as §1
[3] = Cytotoxicity against mouse EAC cells assessed as non-viable cells at 25 ug/ml after 2 hrs by trypan blue exclusion assay; assay type: functional, Ehrlich; summary of the method: as §1
[4] = Cytotoxicity against mouse EAC cells assessed as non-viable cells at 100 ug/ml after 2 hrs by trypan blue exclusion assay; assay type: functional, Ehrlich; summary of the method: as §1
[5] = Cytotoxicity against mouse EAC cells assessed as non-viable cells at 50 ug/ml after 2 hrs by trypan blue exclusion assay; assay type: functional, Ehrlich; summary of the method: as §1

Molecule `N#CC1=C(N)N(c2ccc(S(N)(=O)=O)cc2)C2=C(CCCC2)C1c1ccccc1` (stereo not given) has an Activity [1] of 5%, an IC50 [2] greater than 100 µg/mL and an Activity [3] of 10%. The Activity [4] was 30% and the Activity [5] was 20%.

In the case of `N#CC1=C(N)N(c2ccc(S(N)(=O)=O)cc2)C2=C(CCCC2)C1c1ccc(Cl)c(Cl)c1` (stereo not given), the Activity [1] is reported as 1%, the IC50 [2] is reported as 100 µg/mL and the Activity [3] is reported as 40%. The Activity [4] was 50% and the Activity [5] was 50%.

For `Cc1ccc(C2C(C#N)=C(N)N(c3ccc(S(N)(=O)=O)cc3)C3=C2CCCC3)cc1` (stereo not given), the Activity [1] was 20%, the IC50 [2] was 85.7 µM and the Activity [3] was 30%. For the same molecule, the Activity [4] was 90% and the Activity [5] was 80%.

In the case of `N#CC1=C(N)N(c2ccc(S(N)(=O)=O)cc2)C2=C(CCCC2)C1c1ccccc1O` (stereo not given), the Activity [1] is reported as 10%, the IC50 [2] is reported as 118 µM and the Activity [3] is reported as 40%. The Activity [4] was 100% and the Activity [5] was 50%.

With `N#CC1=C(N)N(c2ccc(S(N)(=O)=O)cc2)C2=C(CCCC2)C1c1ccc(O)cc1` (stereo not given) the Activity [1] was 20%, the IC50 [2] was 82.9 µM and the Activity [3] was 42%. The Activity [4] was 100% and the Activity [5] was 60%.

Molecule `N#CC1=C(N)N(c2ccc(S(N)(=O)=O)cc2)C2=C(CCCC2)C1c1cccc([N+](=O)[O-])c1` (stereo not given) has an Activity [1] of 0%, an IC50 [2] greater than 100 µg/mL and an Activity [3] of 1%. The Activity [4] was 12% and the Activity [5] was 2%.

Molecule `N#CC1=C(N)N(c2ccc(S(N)(=O)=O)cc2)C2=C(CCCC2)C1c1ccc([N+](=O)[O-])cc1` (stereo not given) has an Activity [1] of 0%, an IC50 [2] greater than 100 µg/mL and an Activity [3] of 5%. The Activity [4] was 20% and the Activity [5] was 10%.

For `N#CC1=C(N)N(c2ccc(S(N)(=O)=O)cc2)C2=C(CCCC2)C1c1ccccc1Cl` (stereo not given), the Activity [1] was 0%, the IC50 [2] was greater than 100 µg/mL and the Activity [3] was 0%. For the same molecule, the Activity [4] was 10% and the Activity [5] was 5%.

Molecule `N#CC1=C(N)N(c2ccc(S(N)(=O)=O)cc2)C2=C(CCCC2)C1c1ccc(Cl)cc1Cl` (stereo not given) has an Activity [1] of 0%, an IC50 [2] of 105 µM and an Activity [3] of 50%. The Activity [4] was 70% and the Activity [5] was 50%.

In the case of `N#CC1=C(N)N(c2ccc(S(N)(=O)=O)cc2)C2=C(CCCC2)C1c1c(O)ccc2ccccc12` (stereo not given), the Activity [1] is reported as 10%, the IC50 [2] is reported as 100 µg/mL and the Activity [3] is reported as 5%. It also gave an Activity [4] of 50% and an Activity [5] of 20%.

Molecule `COc1ccc2ccccc2c1C1C(C#N)=C(N)N(c2ccc(S(N)(=O)=O)cc2)C2=C1CCCC2` (stereo not given) has an Activity [1] of 5%, an IC50 [2] of 100 µg/mL and an Activity [3] of 10%. It also gave an Activity [4] of 50% and an Activity [5] of 10%.

Molecule `COc1ccc(C2C(C#N)=C(N)N(c3ccc(S(N)(=O)=O)cc3)C3=C2CCCC3)c2ccccc12` (stereo not given) has an Activity [1] of 0%, an IC50 [2] greater than 100 µg/mL and an Activity [3] of 5%. It also gave an Activity [4] of 20% and an Activity [5] of 10%.

`N#CC1=C(N)N(c2ccc(S(N)(=O)=O)cc2)C2=C(CCCC2)C1/C=C/c1ccccc1` (stereo not given) showed an Activity [1] of 50%, an IC50 [2] of 23.1 µM and an Activity [3] of 70%. For the same molecule, the Activity [4] was 70% and the Activity [5] was 90%.

`COc1ccccc1C1C(C#N)=C(N)N(c2ccc(S(N)(=O)=O)cc2)C2=C1CCCC2` (stereo not given) showed an Activity [1] of 30%, an IC50 [2] of 115 µM and an Activity [3] of 40%. For the same molecule, the Activity [4] was 100% and the Activity [5] was 50%.

Molecule `COc1cc(C2C(C#N)=C(N)N(c3ccc(S(N)(=O)=O)cc3)C3=C2CCCC3)ccc1O` (stereo not given) has an Activity [1] of 0%, an IC50 [2] of 100 µg/mL and an Activity [3] of 2%. The Activity [4] was 50% and the Activity [5] was 30%.

Molecule `CCOc1cc(C2C(C#N)=C(N)N(c3ccc(S(N)(=O)=O)cc3)C3=C2CCCC3)ccc1OC` (stereo not given) has an Activity [1] of 0%, an IC50 [2] greater than 100 µg/mL and an Activity [3] of 5%. It also gave an Activity [4] of 10% and an Activity [5] of 5%.

In the case of `COc1cc(OC)c(C2C(C#N)=C(N)N(c3ccc(S(N)(=O)=O)cc3)C3=C2CCCC3)cc1OC` (stereo not given), the Activity [1] is reported as 0%, the IC50 [2] is reported as 101 µM and the Activity [3] is reported as 0%. For the same molecule, the Activity [4] was 100% and the Activity [5] was 50%.

In the case of `N#CC1=C(N)N(c2ccc(S(N)(=O)=O)cc2)C2=C(CCCC2)C1c1cccs1` (stereo not given), the Activity [1] is reported as 0%, the IC50 [2] is reported as greater than 100 µg/mL and the Activity [3] is reported as 5%. It also gave an Activity [4] of 20% and an Activity [5] of 10%.

In the case of `Cc1ccc(C2C(C#N)=C(N)N(c3ccc(S(N)(=O)=O)cc3)C3=C2CCCC3)o1` (stereo not given), the Activity [1] is reported as 0%, the IC50 [2] is reported as greater than 100 µg/mL and the Activity [3] is reported as 10%. For the same molecule, the Activity [4] was 30% and the Activity [5] was 10%.

For `COc1ccc(C2C(C#N)=C(N)N(c3ccc(S(N)(=O)=O)cc3)C3=C2CCCC3)cc1` (stereo not given), the Activity [1] was 50%, the IC50 [2] was 22.9 µM and the Activity [3] was 90%. For the same molecule, the Activity [4] was 100% and the Activity [5] was 100%.

Work on `N#CC1=C(N)N(c2ccc(S(N)(=O)=O)cc2)C2=C(CCCC2)[C@@H]1c1ccc2c(c1)OCO2` yielded an Activity [1] of 100%, an IC50 [2] of less than 22.2 µM and an Activity [3] of 100%. The Activity [4] was 100% and the Activity [5] was 100%.

In the case of `COc1cccc2c1C(=O)c1c(O)c3c(c(O)c1C2=O)C[C@@](O)(C(=O)CO)C[C@@H]3O[C@H]1C[C@H](N)[C@H](O)[C@H](C)O1` [DOXORUBICIN], the Activity [1] is reported as 17%, the IC50 [2] is reported as 69.9 µM and the Activity [3] is reported as 25%. The Activity [4] was 100% and the Activity [5] was 70%.
